Data set [1] concerns Leishmania donovani. Briefly: Antileishmanial activity against Leishmania donovani amastigotes infected in mouse J774A.1 cells after 72 hrs by luciferase reporter gene based luminometric analysis. Type of data set: functional, organism-based. The settings on record: J774.A1, 72 h. In short, it runs like this: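 J-774A.1 macrophages seeded at 4 × 10⁴/well in RPMI-1640 + 10% FCS, 37 °C, CO₂. After 24 h, infected with stationary-phase luciferase-expressing promastigotes (4 × 10⁵/well). Medium replaced with compound, seven-point twofold dilutions from 40 µM, for 72 h. Steady Glo added, luminescence read as RLU. IC50 by nonlinear regression with four-parameter Hill fit.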
Background: Reporter assays use an easily measured gene product as a stand-in for the process of interest.

The test system of data set [2] is Leishmania donovani. Briefly: Antileishmanial activity against Leishmania donovani MHOM/IN/80/Dd8 amastigotes infected in golden hamster assessed as inhibition of parasite multiplication at 50 mg/kg, ip for 5 days measured on day 7 by Giemsa staining. Format: functional. The conditions noted are these: for inhibition in vivo at 50 mg/kg: MHOM/IN/80/Dd8, ip, route intraperitoneal. In short, it runs like this: (§1)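 Golden hamsters (inbred, either sex, 40–45 g) infected intracardially with 1 × 10⁷ amastigotes each; infection establishes in 15–20 days. Animals randomized by biopsy parasite burden, 5–6 per sample. Dosing began 2 days after biopsy, five consecutive days. Post-treatment biopsy on day 7 after last dose, amastigotes counted by Giemsa staining. PI = 100 − [ANAT × 100/(INAT × TIUC)] versus untreated controls.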

Data set [3] in a line: Selectivity index, ratio of CC50 for human KB cells to IC50 for Leishmania donovani amastigotes infected in mouse J774A.1 cells. Type of data set: functional. In short, it runs like this: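 SI = CC50 (KB cells, MTT, 72 h) divided by IC50 against intracellular amastigotes in J-774A.1 macrophages (luciferase read-out, 72 h).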
The nature of data set [4]: Cytotoxicity against human KB cells assessed as cell viability after 72 hrs by MTT assay. Type of data set: cell-based. The method in brief:
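Exponentially growing KB cells at 1 × 10⁵/well exposed 72 h at 37 °C in humidified CO₂/air to seven-point threefold dilutions from 400 µM; DMSO vehicle wells as control. MTT (5 mg/ml) added 2 h at 37 °C, supernatant removed, DMSO added, absorbance at 544 nm. CC50 is the concentration giving 50% viability reduction versus medium-only cells.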
In general terms: Formazan colour is commonly taken as a measure of viable cells.

Data set [5] has as its system Leishmania donovani. Description: Antileishmanial activity against Leishmania donovani MHOM/IN/80/Dd8 amastigotes infected in golden hamster assessed as inhibition of parasite multiplication at 30 mg/kg, po for 5 days measured on day 7 by Giemsa staining. Format: functional. In short, it runs like this:
as §1

Active and inactive are the calls of the source. The calls are words filed in the database; no cut-off is given here.

Take `COc1cc(/C=C/C(=O)C=C(SC)SC)ccc1OCc1ccccc1`: the IC50 (as a rule, the midpoint of a concentration-inhibition curve) in the data set on Leishmania donovani [1] is 3.56 µM. The inhibition in vivo (commonly the drop in the measured response relative to a control, in per cent) at 50 mg/kg in the data set on Leishmania donovani [2] was determined as 78%. The “Ratio CC50/IC50” value in data set [3] is 57.26. Also, the CC50 (in general, the concentration that lowers cell viability or growth by half) at 72 h in data set [4] turned out to be 204 µM.

On to `CSC(=CC(=O)/C=C/c1ccc(-n2cnnc2)cc1)SC`, for which the IC50 with Leishmania donovani [1] is over 20 µM. For the same compound, in the data set on Leishmania donovani [2], the inhibition result was “inactive”.

For `CCCCCCCCCCCCCCCCOP(=O)([O-])OCC[N+](C)(C)C` [MILTEFOSINE], half-maximal inhibition in the data set with Leishmania donovani [1] (IC50) was put at 12.5 µM. Further, the “Ratio CC50/IC50” value in data set [3] is given as 0.26. Also, the CC50 at 72 h in data set [4] was determined as 3.23 µM. Besides, the inhibition in vivo at 30 mg/kg in the data set with Leishmania donovani [5] came out at 95.3%.

On to `CSC(=CC(=O)/C=C/c1ccc(F)cc1)SC`, for which the IC50 with Leishmania donovani [1] is over 40 µM. For the same compound, the inhibition result with Leishmania donovani [2] was “inactive”.

In the data set with Leishmania donovani [1], `CSC(=CC(=O)/C=C/c1ccc([N+](=O)[O-])cc1)SC` had an IC50 of over 40 µM. For the same compound, the inhibition result in the data set on Leishmania donovani [2] is “inactive”.

Consider `CSC(=CC(=O)/C=C/c1ccccc1Cl)SC`, for which the half-inhibitory concentration (IC50) in the data set with Leishmania donovani [1] was over 40 µM. Also, in the data set with Leishmania donovani [2], the inhibition entry was “inactive”.

As to `CSC(=CC(=O)/C=C/c1cccc([N+](=O)[O-])c1)SC`, the IC50 in the data set with Leishmania donovani [1] was determined as 5.12 µM. Besides, the inhibition in vivo at 50 mg/kg in the data set with Leishmania donovani [2] stood at 82.8%. The “Ratio CC50/IC50” value in data set [3] is on record as 1.92. For the same compound, in data set [4], the CC50 at 72 h was 9.83 µM.

Turning to `CSC(=CC(=O)/C=C/c1ccc(-n2ccnc2)cc1)SC`, the IC50 in the data set with Leishmania donovani [1] was over 40 µM. Further, the inhibition result with Leishmania donovani [2] is “inactive”.

For `CSC(=CC(=O)/C=C/c1ccc(Cl)cc1)SC`, the IC50 with Leishmania donovani [1] was over 20 µM. The inhibition entry in the data set on Leishmania donovani [2] is “inactive”.

The values are drawn from ChEMBL document CHEMBL2157952, “Chemotherapy of leishmaniasis. Part IX: synthesis and bioevaluation of aryl substituted ketene dithioacetals as antileishmanial agents” (Bioorg Med Chem Lett, 2012).
